From ChEMBL document CHEMBL2046405, “BACE1 Inhibitor Peptides: Can an Infinitely Small k cat Value Turn the Substrate of an Enzyme into Its Inhibitor?” (ACS Med Chem Lett, 2012)
Activity calls are given as the source filed them. The calls are words filed in the database; no cut-off is given here. Where a SMILES comes first, the peptide text is derived from it. [ ]: non-standard residue; d: D form. The star is where a group is joined. Orotyl(5-F) = O=C(c1[nH]c(=O)[nH]c(=O)c1F)*; Dap = NC[C@H](N)C(=O)O

Experiments:
Beta-secretase 1 [1] = target: T1, Beta-secretase 1 (Homo sapiens, UniProt P56817); experiment: Inhibition of human recombinant BACE1 using 7-methoxycoumarin-4-yl)acetyl-Ser-Glu-Val-Asn-Leu*Asp-Ala- Glu-Phe-Arg-Lys(2,4-dinitrophenyl)-Arg-Arg-NH2 as substrate at 2 uM by FRET assay
T1 sequence (P56817 whole entry, the tested form may be a part): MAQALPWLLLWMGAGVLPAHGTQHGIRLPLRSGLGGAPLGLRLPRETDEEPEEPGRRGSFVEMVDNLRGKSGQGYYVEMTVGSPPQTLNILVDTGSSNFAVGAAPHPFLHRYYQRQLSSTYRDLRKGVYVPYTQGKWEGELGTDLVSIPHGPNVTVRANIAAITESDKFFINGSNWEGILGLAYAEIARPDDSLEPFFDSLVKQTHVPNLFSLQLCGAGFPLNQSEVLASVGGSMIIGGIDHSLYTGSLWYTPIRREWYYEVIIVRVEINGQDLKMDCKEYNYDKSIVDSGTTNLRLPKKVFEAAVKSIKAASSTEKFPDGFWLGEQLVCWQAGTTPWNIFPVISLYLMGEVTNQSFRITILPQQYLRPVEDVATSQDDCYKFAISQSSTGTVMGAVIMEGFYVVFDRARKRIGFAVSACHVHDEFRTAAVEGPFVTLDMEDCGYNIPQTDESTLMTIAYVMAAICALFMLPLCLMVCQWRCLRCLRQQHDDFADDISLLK
Summary of the method: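 Recombinant human BACE1 incubated with FRET substrate and 2.0 μM compound in incubation buffer for 1 h. The N-terminal substrate cleavage fragment was measured by RP-HPLC with fluorescence detection.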

Beta-secretase 1 [2] = target: T1, Beta-secretase 1; experiment: Activity of human recombinant BACE1 after 24 hrs
Summary of the method: (§1)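 Peptides incubated with recombinant human BACE1 for 1 or 24 h in buffer, at the same BACE1 and peptide concentrations as the inhibition assay. The buffer was analysed by HPLC for the product of cleavage at the P1–P1′ amide bond.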

Beta-secretase 1 [3] = target: T1, Beta-secretase 1; experiment: Inhibition of human recombinant BACE1 using 7-methoxycoumarin-4-yl)acetyl-Ser-Glu-Val-Asn-Leu*Asp-Ala- Glu-Phe-Arg-Lys(2,4-dinitrophenyl)-Arg-Arg-NH2 as substrate at 0.2 uM by FRET assay
Summary of the method: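 Recombinant human BACE1 incubated with FRET substrate and 0.2 μM compound in incubation buffer for 1 h. The N-terminal cleavage fragment of the substrate was quantified by RP-HPLC with fluorescence detection.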

Beta-secretase 1 [4] = target: T1, Beta-secretase 1; experiment: Activity of human recombinant BACE1 after 1 hr; summary of the method: as §1
Beta-secretase 1 [5] = target: T1, Beta-secretase 1; experiment: Inhibition of human recombinant BACE1 using 7-methoxycoumarin-4-yl)acetyl-Ser-Glu-Val-Asn-Leu*Asp-Ala- Glu-Phe-Arg-Lys(2,4-dinitrophenyl)-Arg-Arg-NH2 as substrate by FRET assay
Summary of the method: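 Recombinant human BACE1 and FRET substrate incubated 1 h in incubation buffer with compound at 2.0 or 0.2 μM. The N-terminal cleavage fragment was analysed by reverse-phase HPLC with fluorescence detection.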

| SMILES | inhibition (Beta-secretase 1 [1]) [%] | Activity (Beta-secretase 1 [2]) | inhibition (Beta-secretase 1 [3]) [%] | Activity (Beta-secretase 1 [4]) | IC50 (Beta-secretase 1 [5]) [µM] |
| --- | --- | --- | --- | --- | --- |
| CC(C)C[C@H](NC(=O)[C@@H](NC(=O)[C@@H](N)CNC(=O)c1[nH]c(=O)[nH]c(=O)c1F)C(C)C)C(=O)N[C@@H](Cc1ccccc1)C(=O)N[C@@H](CO)C(=O)O | 85 | inactive | 48 | inactive | 0.263 |
| CC(C)C[C@H](NC(=O)[C@@H](NC(=O)[C@@H](N)CNC(=O)c1[nH]c(=O)[nH]c(=O)c1F)C(C)C)C(=O)N[C@@H](Cc1ccccc1)C(=O)N[C@H](CC(N)=O)C(=O)O | 95 | inactive | 65 | inactive | 0.086 |
| CC(C)C[C@H](NC(=O)[C@@H](NC(=O)[C@@H](N)CNC(=O)c1[nH]c(=O)[nH]c(=O)c1F)C(C)C)C(=O)N[C@@H](Cc1ccccc1)C(=O)O (H-[Dap](Orotyl(5-F))VLF-OH) | 90 | Active | 54 | Active | 0.184 |
| CC(C)C[C@H](NC(=O)[C@@H](NC(=O)[C@@H](N)CNC(=O)c1[nH]c(=O)[nH]c(=O)c1F)C(C)C)C(=O)N[C@@H](Cc1ccccc1)C(=O)N[C@@H](CC(N)=O)C(=O)O | 89 | inactive | 56 | inactive | 0.173 |
| CC(C)[C@H](NC(=O)[C@@H](N)CCC(=O)O)C(=O)N[C@@H](CC(N)=O)C(=O)N[C@@H](Cc1ccccc1)C(=O)O (H-EVNF-OH) | < 5 |  |  |  |  |
| CC(C)C[C@H](NC(=O)[C@@H](NC(=O)[C@@H](N)CNC(=O)c1[nH]c(=O)[nH]c(=O)c1F)C(C)C)C(=O)N[C@@H](Cc1ccccc1)C(=O)N[C@H](C)C(=O)O | 93 |  | 53 |  | 0.169 |
| CC(C)[C@H](NC(=O)[C@@H](N)CNC(=O)c1[nH]c(=O)[nH]c(=O)c1F)C(=O)N[C@@H](CC1CCCCC1)C(=O)N[C@@H](Cc1ccccc1)C(=O)N[C@H](CO)C(=O)O | 92 |  | 54 |  | 0.163 |
| CC(C)[C@H](NC(=O)[C@@H](N)CCC(=O)O)C(=O)N[C@@H](CCCCN)C(=O)N[C@@H](Cc1ccccc1)C(=O)O (H-EVKF-OH) | 10 |  |  |  |  |
| CC(C)[C@H](NC(=O)[C@@H](N)CNC(=O)c1[nH]c(=O)[nH]c(=O)c1F)C(=O)N[C@@H](CC(N)=O)C(=O)N[C@@H](Cc1ccccc1)C(=O)N[C@@H](CC(N)=O)C(=O)O (H-[Dap](Orotyl(5-F))VNFN-OH) | < 5 |  |  |  |  |
| CC(C)[C@H](NC(=O)[C@@H](N)CNC(=O)c1[nH]c(=O)[nH]c(=O)c1F)C(=O)N[C@@H](CC(N)=O)C(=O)N[C@@H](Cc1ccccc1)C(=O)O (H-[Dap](Orotyl(5-F))VNF-OH) | < 5 |  |  |  |  |
| CC(C)C[C@H](NC(=O)[C@@H](NC(=O)[C@@H](N)CNC(=O)c1[nH]c(=O)[nH]c(=O)c1F)C(C)C)C(=O)N[C@@H](Cc1ccccc1)C(=O)N[C@@H](C(=O)O)C(C)C | 94 |  | 69 |  | 0.082 |
| CC(C)C[C@H](NC(=O)[C@@H](NC(=O)[C@@H](N)CNC(=O)c1[nH]c(=O)[nH]c(=O)c1F)C(C)C)C(=O)N[C@@H](Cc1ccccc1)[C@@H](O)C(=O)Nc1cccc(C(=O)O)c1 |  |  |  |  | 0.026 |
| CC(C)[C@H](NC(=O)[C@@H](N)CNC(=O)c1[nH]c(=O)[nH]c(=O)c1F)C(=O)N[C@@H](CC1CCCCC1)C(=O)N[C@@H](Cc1ccccc1)C(=O)N[C@H](CC(N)=O)C(=O)O | 92 |  | 58 |  | 0.141 |
| CC(C)C[C@H](NC(=O)[C@@H](NC(=O)[C@@H](N)CNC(=O)c1[nH]c(=O)[nH]c(=O)c1F)C(C)C)C(=O)N[C@@H](Cc1ccccc1)C(=O)N[C@H](CO)C(=O)O | 94 | inactive | 57 | inactive | 0.138 |

Other lines, results leading:

| inhibition (Beta-secretase 1 [1]) [%] | Activity (Beta-secretase 1 [2]) | inhibition (Beta-secretase 1 [3]) [%] | Activity (Beta-secretase 1 [4]) | IC50 (Beta-secretase 1 [5]) [µM] | SMILES |
| --- | --- | --- | --- | --- | --- |
| 6 |  |  |  |  | CC(C)C[C@H](NC(=O)[C@@H](NC(=O)[C@@H](N)CCC(=O)O)C(C)C)C(=O)N[C@@H](Cc1ccccc1)C(=O)N[C@@H](CO)C(=O)N[C@@H](C)C(=O)N[C@@H](CCC(=O)O)C(=O)N[C@@H](Cc1ccccc1)C(=O)O |
| < 5 |  |  |  |  | CC(C)C[C@H](NC(=O)[C@@H](NC(=O)[C@@H](N)CCC(=O)O)C(C)C)C(=O)N[C@@H](Cc1ccccc1)C(=O)N[C@@H](CS)C(=O)N[C@@H](C)C(=O)N[C@@H](CCC(=O)O)C(=O)N[C@@H](Cc1ccccc1)C(=O)O |
| 28 |  |  |  |  | CC(C)C[C@H](NC(=O)[C@@H](NC(=O)[C@@H](N)CCC(=O)O)C(C)C)C(=O)N[C@@H](Cc1ccccc1)C(=O)N[C@H](CS)C(=O)N[C@@H](C)C(=O)N[C@@H](CCC(=O)O)C(=O)N[C@@H](Cc1ccccc1)C(=O)O |
| 8 |  |  |  |  | CC(C)C[C@H](NC(=O)[C@@H](NC(=O)[C@@H](N)CCC(=O)O)C(C)C)C(=O)N[C@@H](Cc1ccccc1)C(=O)O (H-EVLF-OH) |
| 28 |  |  |  |  | CC(C)C[C@H](NC(=O)[C@@H](NC(=O)[C@@H](N)CCC(=O)O)C(C)C)C(=O)N[C@@H](Cc1ccccc1)C(=O)N[C@H](CO)C(=O)N[C@@H](C)C(=O)N[C@@H](CCC(=O)O)C(=O)N[C@@H](Cc1ccccc1)C(=O)O |
| 23 |  |  |  |  | CC(C)C[C@H](NC(=O)[C@@H](NC(=O)[C@@H](N)CCC(=O)O)C(C)C)C(=O)N[C@@H](Cc1ccccc1)C(=O)N[C@H](CO)C(=O)O |
| 7 |  |  |  |  | CC(C)C[C@H](NC(=O)[C@@H](NC(=O)[C@@H](N)CCC(=O)O)C(C)C)C(=O)N[C@@H](Cc1ccccc1)C(=O)N[C@@H](CN)C(=O)N[C@@H](C)C(=O)N[C@@H](CCC(=O)O)C(=O)N[C@@H](Cc1ccccc1)C(=O)O |
| 15 |  |  |  |  | CC(C)C[C@H](NC(=O)[C@@H](NC(=O)[C@@H](N)CCC(=O)O)C(C)C)C(=O)N[C@@H](Cc1ccccc1)C(=O)N[C@H](CN)C(=O)N[C@@H](C)C(=O)N[C@@H](CCC(=O)O)C(=O)N[C@@H](Cc1ccccc1)C(=O)O |
| 29 |  |  |  |  | CC(C)C[C@H](NC(=O)[C@@H](NC(=O)[C@@H](N)CCC(=O)O)C(C)C)C(=O)N[C@@H](Cc1ccccc1)C(=O)N[C@H](CC(N)=O)C(=O)O |
